In ChEMBL document CHEMBL3286335, “Synthesis of 2,3,6-trideoxy sugar triazole hybrids as potential new broad spectrum antimicrobial agents” (Eur J Med Chem, 2014):
Values after ≈ are worked out from the molar mass of the structure shown.

Assays:
[1] = system: Staphylococcus aureus; experiment: Antimicrobial activity against Staphylococcus aureus ATCC 25923 after 24 hrs by microbroth dilution method; format: functional; conditions: ATCC 25923, 24 h
Summary of the method: (§1)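 Broth microdilution per NCCLS guidelines. Bacteria in Mueller-Hinton broth; fungi in MOPS-buffered RPMI 1640. Test compounds at 50-0.36 µg/mL, standard drugs over 32-0.0018 µg/mL. Inoculum 1-5 × 10^3 cells/mL, 35 °C in a moist chamber. A492 read at 24 h for bacteria, 48 h for C. albicans, 72 h for A. fumigatus, C. neoformans and S. schenckii, 96 h for T. mentagrophytes. MIC taken as 90% growth inhibition relative to growth control.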

[2] = system: Staphylococcus aureus; experiment: Antimicrobial activity against methicillin-resistant Staphylococcus aureus after 24 hrs by microbroth dilution method; format: functional
Summary of the method: (§2)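 Microbroth dilution in Mueller Hinton broth, following NCCLS guidelines. Test compounds were run at 50-0.36 µg/mL against an initial inoculum of 1-5 × 10^3 cells/mL. Plates were incubated in a moist chamber at 35 °C, and absorbance at 492 nm was read after 24 h. MIC was taken as 90% growth inhibition relative to the growth control.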

[3] = system: Klebsiella pneumoniae; experiment: Antimicrobial activity against Klebsiella pneumoniae ATCC 27736 after 24 hrs by microbroth dilution method; format: functional; conditions: ATCC 27736, 24 h; summary of the method: as §1
[4] = system: Escherichia coli; experiment: Antimicrobial activity against Escherichia coli ATCC 9637 after 24 hrs by microbroth dilution method; format: functional; conditions: ATCC 9637, 24 h; summary of the method: as §1
[5] = system: Pseudomonas aeruginosa; experiment: Antimicrobial activity against Pseudomonas aeruginosa ATCC BAA-427 after 24 hrs by microbroth dilution method; format: functional; conditions: ATCC BAA-427, 24 h; summary of the method: as §1
[6] = system: Staphylococcus aureus; experiment: Antimicrobial activity against vancomycin-resistant Staphylococcus aureus after 24 hrs by microbroth dilution method; format: functional; summary of the method: as §2
[7] = system: Candida albicans; experiment: Antimicrobial activity against Candida albicans after 48 hrs by microbroth dilution method; format: functional; summary of the method: as §1
[8] = system: Aspergillus fumigatus; experiment: Antimicrobial activity against Aspergillus fumigatus after 72 hrs by microbroth dilution method; format: functional; summary of the method: as §1
[9] = system: Cryptococcus neoformans; experiment: Antimicrobial activity against Cryptococcus neoformans after 72 hrs by microbroth dilution method; format: functional; summary of the method: as §1
[10] = system: Sporothrix schenckii; experiment: Antimicrobial activity against Sporothrix schenckii after 72 hrs by microbroth dilution method; format: functional; summary of the method: as §1
[11] = system: Trichophyton mentagrophytes; experiment: Antimicrobial activity against Trichophyton mentagrophytes after 96 hrs by microbroth dilution method; format: functional; summary of the method: as §1
[12] = system: Trichophyton mentagrophytes; experiment: Ratio of miconazole MIC to compound MIC for Trichophyton mentagrophytes after 96 hrs by microbroth dilution method; format: functional
[13] = system: Trichophyton mentagrophytes; experiment: Ratio of fluconazole MIC to compound MIC for Trichophyton mentagrophytes after 96 hrs by microbroth dilution method; format: functional
[14] = system: L929; experiment: Cytotoxicity against mouse L929 cells assessed as change in morphology at MIC after 24 hrs using Giemsa staining by phase contrast microscopy; format: cell-based; conditions: l929, 24 h
Summary of the method: (§3)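 Mouse fibroblast L929 cells grown in DMEM with 10% FBS and antibiotic/antimycotic at 37 °C, 5% CO2. Medium switched to serum-free DMEM at 90% confluency, then compounds added (DMSO stocks) for 24 h. Cells fixed, stained with Giemsa for 30 min at 37 °C, washed with PBS, air dried and examined by phase-contrast microscopy.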

[15] = system: L929; experiment: Cytotoxicity against mouse L929 cells assessed as reduction in cell viability after 24 hrs by MTT assay; format: cell-based; conditions: l929, 24 h
Summary of the method: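 L929 fibroblasts in DMEM with 10% FBS at 37 °C, 5% CO2. Seeded at 1×10^3 cells per well, switched to serum-free DMEM at 90% confluency. Compounds from 1 mg/mL DMSO stocks tested at nine twofold dilutions for 24 h. MTT readout: viability = (A570−A630) sample / (A570−A630) control × 100.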

[16] = system: L929; experiment: Cytotoxicity against mouse L929 cells assessed as change in morphology at 50 ug/ml after 24 hrs using Giemsa staining by phase contrast microscopy; format: cell-based; conditions: l929, 24 h; summary of the method: as §3
[17] = system: Staphylococcus aureus; experiment: Ratio of ampicillin MIC to compound MIC for Staphylococcus aureus ATCC 25923 after 24 hrs by microbroth dilution method; format: functional
[18] = system: Staphylococcus aureus; experiment: Ratio of vancomycin MIC to compound MIC for Staphylococcus aureus ATCC 25923 after 24 hrs by microbroth dilution method; format: functional
[19] = system: Klebsiella pneumoniae; experiment: Ratio of ampicillin MIC to compound MIC for Klebsiella pneumoniae ATCC 27736 after 24 hrs by microbroth dilution method; format: functional
[20] = system: Klebsiella pneumoniae; experiment: Ratio of vancomycin MIC to compound MIC for Klebsiella pneumoniae ATCC 27736 after 24 hrs by microbroth dilution method; format: functional
[21] = system: Klebsiella pneumoniae; experiment: Ratio of methicillin MIC to compound MIC for Klebsiella pneumoniae ATCC 27736 after 24 hrs by microbroth dilution method; format: functional
[22] = system: Klebsiella pneumoniae; experiment: Ratio of gentamycin MIC to compound MIC for Klebsiella pneumoniae ATCC 27736 after 24 hrs by microbroth dilution method; format: functional
[23] = system: Candida albicans; experiment: Ratio of miconazole MIC to compound MIC for Candida albicans after 48 hrs by microbroth dilution method; format: functional
[24] = system: Aspergillus fumigatus; experiment: Ratio of clotrimazole MIC to compound MIC for Aspergillus fumigatus after 72 hrs by microbroth dilution method; format: functional
[25] = system: Aspergillus fumigatus; experiment: Ratio of miconazole MIC to compound MIC for Aspergillus fumigatus after 72 hrs by microbroth dilution method; format: functional

Row | Compound | MIC [1] [µg/mL] | MIC [2] [µg/mL] | MIC [3] [µg/mL] | MIC [4] [µg/mL] | MIC [5] [µg/mL] | MIC [6] [µg/mL] | MIC [7] [µg/mL] | MIC [8] [µg/mL] | MIC [9] [µg/mL] | MIC [10] [µg/mL] | MIC [11] [µg/mL] | Activity [14] | Activity [15] | Activity [16] | Ratio [17] | Ratio [18] | further results
1 | CCCCO[C@@H]1C=CC(=O)[C@@H](Cn2cc(CCCCl)nn2)O1 | 12.5 (≈ 38.1 µM) | > 50 | > 50 | > 50 | > 50 | > 50 | 25 (≈ 76.3 µM) | > 50 | 50 (≈ 153 µM) | 3.12 (≈ 9.52 µM) | 0.39 (≈ 1.19 µM) | Non-toxic | Dose-dependent effect | Toxic |  |  | Ratio [12]: 2; Ratio [13]: 40
2 | CCCCCCCCc1cn(C[C@H]2O[C@H](OCCC(C)C)C=CC2=O)nn1 | 0.78 (≈ 2.07 µM) | 3.12 (≈ 8.26 µM) | 0.78 (≈ 2.07 µM) | > 50 | > 50 | 3.12 (≈ 8.26 µM) | > 50 | > 50 | > 50 | 50 (≈ 132 µM) | 3.12 (≈ 8.26 µM) | Non-toxic | Dose-dependent effect | Toxic | 16 | 16 | Ratio [19]: 16; Ratio [20]: 16; Ratio [21]: 8; Ratio [22]: 2
3 | CCCCCCCCc1cn(C[C@H]2O[C@H](OCCCC)C=CC2=O)nn1 | 6.25 (≈ 17.2 µM) | > 50 | > 50 | > 50 | > 50 | > 50 | 6.25 (≈ 17.2 µM) | > 50 | 25 (≈ 68.8 µM) | 25 (≈ 68.8 µM) | 6.25 (≈ 17.2 µM) |  |  |  |  |  | Ratio [23]: 4
4 | CC(C)CCO[C@@H]1C=CC(=O)[C@@H](Cn2cc(C(C)(C)C)nn2)O1 | 1.56 (≈ 4.85 µM) | 12.5 (≈ 38.9 µM) | > 50 | > 50 | > 50 | 12.5 (≈ 38.9 µM) | 25 (≈ 77.8 µM) | > 50 | 25 (≈ 77.8 µM) | 12.5 (≈ 38.9 µM) | > 50 | Non-toxic | Dose-dependent effect | Toxic |  |  | 
5 | CC(C)CCO[C@@H]1C=CC(=O)[C@@H](Cn2cc(-c3ccccc3)nn2)O1 | 6.25 (≈ 18.3 µM) | 12.5 (≈ 36.6 µM) | 3.12 (≈ 9.14 µM) | 50 (≈ 146 µM) | 50 (≈ 146 µM) | 12.5 (≈ 36.6 µM) | 12.5 (≈ 36.6 µM) | 50 (≈ 146 µM) | 25 (≈ 73.2 µM) | 12.5 (≈ 36.6 µM) | 50 (≈ 146 µM) | Non-toxic | Dose-dependent effect | Toxic |  |  | 
6 | CC(C)CCO[C@@H]1C=CC(=O)[C@@H](Cn2cc(-c3ccc(F)cc3)nn2)O1 | 0.78 (≈ 2.17 µM) | 3.12 (≈ 8.68 µM) | > 50 | > 50 | > 50 | 3.12 (≈ 8.68 µM) | 6.25 (≈ 17.4 µM) | 50 (≈ 139 µM) | 50 (≈ 139 µM) | 6.25 (≈ 17.4 µM) | 1.56 (≈ 4.34 µM) | Non-toxic | Dose-dependent effect | Toxic | 16 | 16 | Ratio [23]: 4
7 | CC(C)CCO[C@@H]1C=CC(=O)[C@@H](Cn2cc(COCC34CC5CC(CC(C5)C3)C4)nn2)O1 | 1.56 (≈ 3.52 µM) | 3.12 (≈ 7.03 µM) | 0.78 (≈ 1.76 µM) | 50 (≈ 113 µM) | 50 (≈ 113 µM) | 3.12 (≈ 7.03 µM) | > 50 | 1.56 (≈ 3.52 µM) | 50 (≈ 113 µM) | 50 (≈ 113 µM) | 1.56 (≈ 3.52 µM) | Non-toxic | Dose-dependent effect | Toxic |  |  | Ratio [19]: 16; Ratio [20]: 16; Ratio [21]: 8; Ratio [22]: 2; Ratio [24]: 5; Ratio [25]: 8
8 | CCCCCCCCc1cnnn1C[C@H]1O[C@H](OCCC(C)C)C=CC1=O | 0.78 (≈ 2.07 µM) | 12.5 (≈ 33.1 µM) | 50 (≈ 132 µM) | > 50 | > 50 | 12.5 (≈ 33.1 µM) | 50 (≈ 132 µM) | > 50 | 25 (≈ 66.2 µM) | 6.25 (≈ 16.6 µM) | 25 (≈ 66.2 µM) | Non-toxic | Dose-dependent effect | Toxic | 16 | 16 | 
